“And” between values parts separate entries of the source, which are not always exact repeats. Equal values may be shown once. Where a name gives a salt, the structure may show the parent alone. Read-outs that look alike come from different tables or passages of the source.
What was measured:
MCF-7 xenografts [1] = assay: Ex vivo dye biodistribution analysis by NIRF of harvested tumors and organs; type: in vivo, mice; conditions: day 2 of injection
In short: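 Ovariectomized female athymic mice carried mammary fat-pad MCF-7 xenografts (5 million cells in Matrigel, estradiol:cholesterol 1:3 implants), grown to about 150 mm3. A separate cohort received 17 nmol dye i.p. After IVIS imaging, mice were killed by ketamine/xylazine overdose at each time point. Tumor, muscle, liver, lung, heart, kidneys and skin were rinsed, dried and IVIS-imaged; organ ROIs were normalized to tumor volume.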

[2] = Partition coefficient in n-octanol and water, measured by NIR fluorescence; type: physicochemical; conditions: octanol–water partitioning measured with NIRF
In short: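 Compound (5 nmol) was shaken 10 min in 0.6 mL n-octanol plus 0.6 mL water (final 4.15 μM, within the linear fluorescence range), then centrifuged at 10,000 rpm for 5 min. Triplicate 100 μL aliquots of each layer were imaged on IVIS (Ex/Em 745/820 nm) as ROI average radiance. log P = log(octanol/water intensity), corrected by a per-probe solvent factor; mean and SD reported.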

MCF-7 xenografts [3] = assay: In vivo NIRF imaging of tumor uptake in nude mice bearing MCF-7 xenografts; conditions: for retention of fluorescence in tumors: two days after injection
In short: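 Nude mice with estradiol-supported MCF-7 mammary fat-pad xenografts (about 150 mm3) received 17 nmol dye i.p. (n = 3). They were imaged under 2% isoflurane at serial time points up to 8 days on IVIS (Ex 740/Em 820 nm, auto exposure, F-stop 2). Tumor ROI radiance (p/s/cm2/sr) was background-subtracted using another body region and normalized to tumor volume.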

LTED cells = assay: Cell viability / growth inhibition by cell number count; type: cell-based, human
In short: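 LTED cells (MCF-7-derived, phenol red-free medium, charcoal-dextran stripped FBS) seeded at 60,000/well in 6-well plates and grown 2 days at 37 °C. They were then exposed to test compound for 2–5 days with 0.1% final ethanol or DMSO vehicle. Cells were saline-rinsed, nuclei released with HEPES–MgCl2 and ZAP (ethylhexadecyldimethylammonium bromide/acetic acid) and Coulter-counted. Three independent repeats, normalized to 100% viability; dose–response curves gave IC50.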

[4] = Cell viability / growth inhibition in benign breast epithelial cells; type: cell-based; conditions: human, MCF-10A cells (benign breast epithelial cells)

Row | fluorescence intensity in tumor tissue compared to muscle (MCF-7 xenografts [1]) | log P [2] | time of peak uptake (NIRF) (MCF-7 xenografts [3]; 17 nmol/mouse) | fluorescence intensity disappeared (MCF-7 xenografts [3]; 8 days after injection) | retention of fluorescence in tumors (MCF-7 xenografts [3]; 17 nmol/mouse) | Structure (SMILES) | IC50 (LTED cells; Homo sapiens, read-out: IC50 (cell growth inhibition), LTED cells) | IC50 (LTED cells; read-out: IC50 (cell growth inhibition), LTED cells) | inhibition of cells (LTED cells; up to 75 μM) | viability at 2 days, 50 µM [4]
1 | 8.6 fold | 0.49 | about 30 h | 80% | retained in the tumors | CC1(C)C(=CC=C2CCCC(C=CC3=[N+](CCCCS(=O)(=O)[O-])c4ccccc4C3(C)C)=C2Cl)N(CCCCCC(=O)O)c2ccccc21 [Compound 5, 3H-Indolium, 2-[2-[3-[2-[1-(5-Carboxypentyl)-1,3-dihydro-3,3-dimethyl-2H-indol-2-ylidene]ethylidene]-2-chloro-1-cyclohexen-1-yl]ethenyl]-3,3-dimethyl-1-(4-sulfobutyl) Inner Salt] |  |  |  | 
2 | 6.3 fold | −1.13 |  |  | retained in the tumors | CC1(C)C(/C=C/C2=C(Cl)C(=C\C=C3/N(CCCS(=O)(=O)[O-])c4ccccc4C3(C)C)/CCC2)=[N+](CCCS(=O)(=O)[O-])c2ccccc21.[Na+] [Compound 6, 3H-indolium, 2-[2-[2-chloro-3-[[1,3-dihydro-3,3-dimethyl-1-(3-sulfopropyl)-2H-indol-2-ylidene]ethylidene]-1-cyclohexen-1-yl]ethenyl]-3,3-dimethyl-1-(3-sulfopropyl)-, inner salt, sodium salt] |  |  |  | 
3 | 4.5 fold | 1.35 |  |  | retained in the tumors | CC1(C)C(/C=C/C2=C(Cl)C(=C/C=C3\N(CCCCCC(=O)O)c4ccccc4C3(C)C)/CCC2)=[N+](CCCCCC(=O)O)c2ccccc21 [Compound 7] |  |  |  | 
4 |  |  |  |  |  | CC(C)=CCC/C(C)=C/CC/C(C)=C/CSc1ccccc1C(=O)O [FTS, S-trans-trans-farnesylthiosalicylic acid] | ~51.3 µM | ~51.8 µM and < 50 µM | 70–75% | ~100%

Reference: publication PMC5815365 (Molecular pharmaceutics, 2016)
